We go through 5 molecules from PMC2908029 (Current radiopharmaceuticals, 2010).

Data set [1] has as its system brain 5-HT1A receptors. Nature of the data set: PET imaging of [11C]S14506 in monkey. In kind it is in vivo, rhesus monkey.
Data set [2] deals with human 5-HT1A receptors. As to conditions: recombinant Chinese hamster ovary cells, room temperature; cited from earlier work.
Data set [3] deals with 5-HT1A receptors. As to conditions: cited from earlier work.
Data set [4] in a line: Distribution between blood components. In kind it is in vitro ADME. The conditions noted are these: rat, without hematocrit correction. The procedure, abridged: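 [18F]-labelled test compound (0.8 μCi) added to heparinized rat whole blood (from cardiac puncture) in duplicate tubes and incubated at room temperature for 27 min. Blood centrifuged at 1800 × g for 3 min, plasma separated, and all fractions γ-counted. Percent radioactivity in plasma and in cells reported without hematocrit correction.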

The nature of data set [5]: Plasma protein binding. In kind it is in vitro ADME. As to conditions: rat plasma.
Data set [6] addresses T1, brain 5-HT1A receptors (Rattus norvegicus, UniProt P19327).
T1 sequence (P19327 1-422): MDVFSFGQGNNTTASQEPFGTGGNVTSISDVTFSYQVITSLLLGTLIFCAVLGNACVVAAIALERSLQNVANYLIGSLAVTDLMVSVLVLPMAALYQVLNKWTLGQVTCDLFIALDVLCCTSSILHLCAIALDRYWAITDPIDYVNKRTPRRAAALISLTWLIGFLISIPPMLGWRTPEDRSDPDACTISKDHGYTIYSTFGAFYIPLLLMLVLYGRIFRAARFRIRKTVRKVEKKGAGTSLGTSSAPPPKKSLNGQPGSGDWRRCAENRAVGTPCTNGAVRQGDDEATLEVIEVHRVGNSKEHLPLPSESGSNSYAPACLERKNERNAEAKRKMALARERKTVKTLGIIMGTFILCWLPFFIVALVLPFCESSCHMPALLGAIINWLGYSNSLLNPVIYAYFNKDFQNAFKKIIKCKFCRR
The data set can be described thus: PET imaging of [11C]S14506 in rat. The class given is in vivo, Sprague-Dawley rat. As to conditions: i.v.

Data set [7] is described as follows: Emergence of radiometabolites in monkey plasma. In kind it is in vivo, rhesus monkey. As to conditions: over the PET study.
The nature of data set [8]: Stability in whole blood. In kind it is in vitro ADME. The conditions noted are these: rat whole blood in vitro, 125 min, room temperature.
The nature of data set [9]: Ex vivo biodistribution and radiometabolite composition of [18F]S14506 in rat. Set-up: species or system Sprague-Dawley rat.
Data set [10] can be described thus: Effect of cyclosporin A on rat plasma and brain levels of [18F]S14506. The conditions noted are these: 30 min after administration. In kind it is in vivo.
A short description of data set [11]: Stability in sodium phosphate buffer. The conditions noted are these: sodium phosphate buffer (0.15 M), room temperature, 2.5 h. The class given is physicochemical.
For data set [12], the system named is brain 5-HT1A receptors. Nature of the data set: PET imaging of [18F]S14506 in monkey. In kind it is in vivo, rhesus monkey. As to conditions: absence of radioactivity accumulation in skull.

“And” between values parts separate entries of the source, which are not always exact repeats. Identical values can stand only once.

Consider `COc1ccc2cccc(N3CCN(CCNC(=O)c4ccc(F)cc4)CC3)c2c1` [S14506, 1-[2-(4-fluorobenzoylamino)ethyl]-4-(7-methoxynaphthyl)piperazine, reference compound], for which the “time required for a 50% decrease in cerebellar radioactivity” value in [1] (monkey, cerebellar time-activity curves (non-specific binding)) is recorded as > 32 min. Also, the “off rate from human 5-HT1A receptors” value in data set [2] was 0.029 min⁻¹.
A word on the Ki: it is the equilibrium dissociation constant of an inhibitor or competing ligand from its target. On to `COc1ccccc1N1CCN(CCCCn2ncc(=O)n(C)c2=O)CC1` [[^11C]CUMI-101, [O-methyl-^11C]2-(4-(4-(2-methoxyphenyl)piperazin-1-yl)butyl)-4-methyl-1,2,4-triazine-3,5(2H,4H)dione], for which the Ki in data set [3] (read-out: Ki, 5-HT1A receptor affinity) is 0.15 nM.
On to `[11CH3]Oc1ccc2cccc(N3CCN(CCNC(=O)c4ccc(F)cc4)CC3)c2c1` [[^11C]S14506], for which the “whole blood distribution to cellular components” value in data set [4] is 40.9%. In addition, in data set [4], the “whole blood distribution to plasma” value was determined as 59.1%. Besides, the “free in plasma (plasma protein binding)” value in data set [5] amounted to 0.52%. The peak brain radioactivity in data set [1] (monkey pre-treated with tariquidar 4 mg/kg, i.v., 30 min before) is 240 % SUV and ~ 240 % SUV. In addition, the “peak whole brain radioactivity” value in data set [1] (monkey, baseline, i.v., at 7 min) is ~ 170 % SUV; in data set [6] (rat pre-treated with cyclosporin A 25 mg/kg) it was ~ 310 % SUV; in data set [6] (rat pre-treated with cyclosporin A 50 mg/kg), ~ 350 % SUV; in data set [6] (rat, baseline, at 2 min), 210 % SUV and ~ 210 % SUV. Moreover, in data set [7], the “maximal share of the second (minor) radiometabolite in plasma radioactivity” value is on record as ≤ 3.1%. Also, the “unchanged radioligand after incubation with whole blood” value in data set [8] is listed as > 99.5%.
Regarding `COc1ccc2cccc(N3CCN(CCNC(=O)c4ccc([18F])cc4)CC3)c2c1` [[^18F]S14506], the “whole blood distribution to cellular components” value in [4] was found to be 25.8%. For the same molecule, in data set [4], the “whole blood distribution to plasma” value turned out to be 74.2%. Moreover, in data set [9] (30 min after administration of [18F]S14506, n = 1 rat), the “Composition (%) of radioactivity, Cerebellum” value is 93.9%. Further, the “Composition (%) of radioactivity, Remainder of brain” value in data set [9] (30 min after administration of [18F]S14506, n = 2 rats) worked out at 97.2 ± 0.20%. The “Composition (%) of radioactivity, Plasma” value in data set [9] (30 min after administration of [18F]S14506, n = 3 rats (mean ± SD)) worked out at 38.6 ± 0.17%. Further, the “[18F]S14506 concentration (%SUV), Remainder of brain” value amounted to 141 %SUV in data set [10] (Control) and 211 %SUV in [10] (Cyclosporin A treated (50 mg/kg, i.v.)). In addition, the “free in plasma (plasma protein binding)” value in data set [5] came to 0.61%. For the same molecule, the “stability to incubation in buffer” value in data set [11] is on record as “stable”. In data set [12], the radiodefluorination result is “not radiodefluorinated”.
In general, Kd refers to the constant that tells how readily two partners part at equilibrium. WAY-100635: in [3] (read-out: Kd, 5-HT1A receptor affinity), the Kd was 0.1 nM.
